From ChEMBL document CHEMBL4828740, “Discovery of Quinoxaline-Based P1-P3 Macrocyclic NS3/4A Protease Inhibitors with Potent Activity against Drug-Resistant Hepatitis C Virus Variants” (J Med Chem, 2021)

Key:
[1] = biological target: T1, Hepatitis C virus serine protease, NS3/NS4A (Hepatitis C virus, UniProt A3EZI9+D2K2A8); test: Inhibition of HCV GT-3a NS3/4a protease using Ac-DE-D(Edans)-EE-Abu-c-[COO]-AS-K(Dabcy1)-NH2 preincubated for 1 hr followed by substrate addition; assay type: protein-complex assay, Hepatitis C virus subtype 3a
[2] = biological target: T1, Hepatitis C virus serine protease, NS3/NS4A; test: Inhibition of HCV GT-1a NS3/4a protease using Ac-DE-D(Edans)-EE-Abu-c-[COO]-AS-K(Dabcy1)-NH2 preincubated for 1 hr followed by substrate addition; assay type: protein complex, Hepatitis C virus subtype 1a
Hepatitis C virus [3] = test: Antiviral activity against HCV genotype 1b infected in human Huh7 cells incubated for 96 hrs by luciferase assay; assay type: functional, organism-based, Hepacivirus hominis; conditions: Huh-7, 96 h
Procedure, shortened: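 Con1 (GT-1b) luciferase reporter replicon carrying the H77 (GT-1a) NS3 protease region, either WT or with A156T or D168A introduced by megaprimer mutagenesis. Cured Huh7 cells grown in DMEM with 10% heat-inactivated FBS and 0.1 mM non-essential amino acids. Cells electroporated with replicon RNA and kept with serially diluted inhibitor.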

Hepatitis C virus [4] = test: Antiviral activity against HCV genotype 1b harboring A156T mutant infected in human Huh7 cells incubated for 96 hrs by luciferase assay; assay type: functional, organism-based, Hepacivirus hominis; conditions: subtype 1b, Huh-7, 96 h
Procedure, shortened: (§1)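 Con1 (GT-1b) luciferase reporter replicon carrying the H77 (GT-1a) NS3 protease region, with the mutation introduced by megaprimer site-directed mutagenesis. Cured Huh7 cells were grown in DMEM with 10% heat-inactivated FBS and 0.1 mM non-essential amino acids, electroporated with replicon RNA transcripts, and kept with serially diluted inhibitor. EC50 was taken directly from the inhibition curves.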

Hepatitis C virus [5] = test: Antiviral activity against HCV genotype 1b harboring D168A mutant infected in human Huh7 cells incubated for 96 hrs by luciferase assay; assay type: functional, organism-based, Hepacivirus hominis; conditions: subtype 1b, Huh-7, 96 h; procedure, shortened: as §1
Hepatitis C virus [6] = test: Antiviral activity against HCV genotype 3a infected in human Huh7.5 cells incubated for 72 hrs by luciferase assay; assay type: functional, organism-based, Hepacivirus hominis; conditions: subtype 3a, Huh7.5, 72 h
Procedure, shortened: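 Huh7.5 cells stably harboring the GT-3a replicon S52/SG-Feo SHI, seeded at 8,000 cells/well. Cells lysed in 1X Passive Lysis Buffer and luciferase activity measured. EC50 taken from drug inhibition curves.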

SMILES | Ki [1] | Ki [2] | EC50 (Hepatitis C virus [3]) | EC50 (Hepatitis C virus [4]) | EC50 (Hepatitis C virus [5]) | EC50 (Hepatitis C virus [6])
COc1ccc2nc(O[C@@H]3C[C@H]4C(=O)N[C@]5(C(=O)NS(=O)(=O)C6(C)CC6)C[C@H]5/C=C/CCCCC[C@H](NC(=O)OC5(C(F)(F)F)CCC5)C(=O)N4C3)c(C(F)(F)F)nc2c1 | 133 nM | 2 nM | 1.4 nM | 5.1 nM | 7.8 nM | 900 nM
COc1ccc2nc(C)c(O[C@@H]3C[C@H]4C(=O)N[C@]5(C(=O)NS(=O)(=O)C6(C)CC6)C[C@H]5/C=C/CCCCC[C@H](NC(=O)OCC5(C(F)(F)F)CC5)C(=O)N4C3)nc2c1 | 230 nM | 0.9 nM | 0.1 nM | 5.6 nM | 1.4 nM | 330 nM
CCC(CC)OC(=O)N[C@H]1CCCCC/C=C/[C@@H]2C[C@@]2(C(=O)NS(=O)(=O)C2(C)CC2)NC(=O)[C@@H]2C[C@@H](Oc3nc4ccc(OC)cc4nc3C(F)(F)F)CN2C1=O | 840 nM | 4.6 nM | 4.1 nM | 85 nM | 17 nM | –
CCC(C)(C)OC(=O)N[C@H]1CCCCC/C=C/[C@@H]2C[C@@]2(C(=O)NS(=O)(=O)C2(C)CC2)NC(=O)[C@@H]2C[C@@H](Oc3nc4ccc(OC)cc4nc3C(F)(F)F)CN2C1=O | 240 nM | 2.7 nM | 1.5 nM | 10 nM | 11 nM | –
CC(C)(C)[C@@H]1NC(=O)O[C@@H]2CCC[C@H]2OC/C=C/C(F)(F)c2nc3ccccc3nc2O[C@@H]2C[C@@H](C(=O)N[C@]3(C(=O)NS(=O)(=O)C4(C)CC4)C[C@H]3C(F)F)N(C2)C1=O | – | – | 0.2 nM | – | 0.2 nM | 30 nM
COc1ccc2nc(O[C@@H]3C[C@H]4C(=O)N[C@]5(C(=O)NS(=O)(=O)C6(C)CC6)C[C@H]5/C=C/CCCCC[C@H](NC(=O)OC5CC5)C(=O)N4C3)c(C(F)(F)F)nc2c1 | 522 nM | 14 nM | 2 nM | 36 nM | 14 nM | –
COc1ccc2nc(O[C@@H]3C[C@H]4C(=O)N[C@]5(C(=O)NS(=O)(=O)C6(C)CC6)C[C@H]5/C=C/CCCCC[C@H](NC(=O)OC5(C)CCC5)C(=O)N4C3)c(C(F)(F)F)nc2c1 | 283 nM | 4.9 nM | 1.6 nM | 26 nM | 58 nM | –
COc1ccc2nc(C)c(O[C@@H]3C[C@H]4C(=O)N[C@]5(C(=O)NS(=O)(=O)C6(C)CC6)C[C@H]5/C=C/CCCCC[C@H](NC(=O)OCC5(C)CC5(F)F)C(=O)N4C3)nc2c1 (stereo partly specified) | 100 nM | 3.1 nM | 0.3 nM | 8.3 nM | 2.1 nM | –
COc1ccc2nc(C)c(O[C@@H]3C[C@H]4C(=O)N[C@]5(C(=O)NS(=O)(=O)C6(C)CC6)C[C@H]5/C=C/CCCCC[C@H](NC(=O)OC5C[C@@H]6C[C@@H]6C5)C(=O)N4C3)nc2c1 (stereo partly specified) | 39 nM | 0.5 nM | 0.1 nM | 5.3 nM | 0.5 nM | 900 nM
COc1ccc2nc(O[C@@H]3C[C@H]4C(=O)N[C@]5(C(=O)NS(=O)(=O)C6(C)CC6)C[C@H]5/C=C/CCCCC[C@H](NC(=O)OCC5(C)CC5(F)F)C(=O)N4C3)c(C(F)(F)F)nc2c1 (stereo partly specified) | 336 nM | 2.1 nM | 2.7 nM | 130 nM | 8.5 nM | –
COc1ccc2nc(C)c(O[C@@H]3C[C@H]4C(=O)N[C@]5(C(=O)NS(=O)(=O)C6(C)CC6)C[C@H]5/C=C/CCCCC[C@H](NC(=O)O[C@@H]5CCC[C@H]5F)C(=O)N4C3)nc2c1 | 216 nM | 2.3 nM | 0.4 nM | 12 nM | 43 nM | –
COc1ccc2nc(C)c(O[C@@H]3C[C@H]4C(=O)N[C@]5(C(=O)NS(=O)(=O)C6(C)CC6)C[C@H]5/C=C/CCCCC[C@H](NC(=O)OC(C)(C)C(F)(F)F)C(=O)N4C3)nc2c1 | 66 nM | 2.6 nM | 0.8 nM | 3.3 nM | – | 160 nM
COc1ccc2nc(O[C@@H]3C[C@H]4C(=O)N[C@]5(C(=O)NS(=O)(=O)C6(C)CC6)C[C@H]5/C=C/CCCCC[C@H](NC(=O)OC5CCCC5)C(=O)N4C3)c(C(F)(F)F)nc2c1 | 433 nM | 8.1 nM | 3.2 nM | 45 nM | 6.2 nM | –
COc1ccc2nc(O[C@@H]3C[C@H]4C(=O)N[C@]5(C(=O)NS(=O)(=O)C6(C)CC6)C[C@H]5/C=C/CCCCC[C@H](NC(=O)O[C@H](C)C(F)(F)F)C(=O)N4C3)c(C(F)(F)F)nc2c1 | 490 nM | 2.8 nM | 1.6 nM | 30 nM | 7.3 nM | –
COc1ccc2nc(C)c(O[C@@H]3C[C@H]4C(=O)N[C@]5(C(=O)NS(=O)(=O)C6(C)CC6)C[C@H]5/C=C/CCCCC[C@H](NC(=O)OC5CCC5)C(=O)N4C3)nc2c1 | 110 nM | 0.3 nM | 0.1 nM | 3.4 nM | 2.7 nM | –
COc1ccc2nc(O[C@@H]3C[C@H]4C(=O)N[C@]5(C(=O)NS(=O)(=O)C6(C)CC6)C[C@H]5/C=C/CCCCC[C@H](NC(=O)OC(C)(C)C(F)(F)F)C(=O)N4C3)c(C(F)(F)F)nc2c1 | 390 nM | 3.6 nM | 1 nM | 10 nM | 4.3 nM | 330 nM
COc1ccc2nc(O[C@@H]3C[C@H]4C(=O)N[C@]5(C(=O)NS(=O)(=O)C6(C)CC6)C[C@H]5/C=C/CCCCC[C@H](NC(=O)O[C@@H](C)C(F)(F)F)C(=O)N4C3)c(C(F)(F)F)nc2c1 | 580 nM | 7.7 nM | 5.6 nM | 75 nM | 18 nM | –
COc1ccc2nc(C)c(O[C@@H]3C[C@H]4C(=O)N[C@]5(C(=O)NS(=O)(=O)C6(C)CC6)C[C@H]5/C=C/CCCCC[C@H](NC(=O)OC5CCCCC5)C(=O)N4C3)nc2c1 | 145 nM | 0.9 nM | 0.2 nM | 6.8 nM | 3 nM | –
COc1ccc2nc(O[C@@H]3C[C@H]4C(=O)N[C@]5(C(=O)NS(=O)(=O)C6(C)CC6)C[C@H]5/C=C/CCCCC[C@H](NC(=O)O[C@@H](C)C(C)C)C(=O)N4C3)c(C(F)(F)F)nc2c1 | 447 nM | 6.1 nM | 0.9 nM | 8.7 nM | 3.1 nM | 1500 nM
COc1ccc2nc(O[C@@H]3C[C@H]4C(=O)N[C@]5(C(=O)NS(=O)(=O)C6(C)CC6)C[C@H]5/C=C/CCCCC[C@H](NC(=O)OC5(C(F)(F)F)CCCC5)C(=O)N4C3)c(C(F)(F)F)nc2c1 | 414 nM | 5.7 nM | 0.7 nM | 19 nM | 5.2 nM | 290 nM
COc1ccc2nc(C)c(O[C@@H]3C[C@H]4C(=O)N[C@]5(C(=O)NS(=O)(=O)C6(C)CC6)C[C@H]5/C=C/CCCCC[C@H](NC(=O)OC5(C(F)(F)F)CCC5)C(=O)N4C3)nc2c1 | 96 nM | 1.5 nM | 0.3 nM | 5.9 nM | 25 nM | 310 nM
COc1ccc2nc(C)c(O[C@@H]3C[C@H]4C(=O)N[C@]5(C(=O)NS(=O)(=O)C6(C)CC6)C[C@H]5/C=C/CCCCC[C@H](NC(=O)O[C@H](C)C(F)(F)F)C(=O)N4C3)nc2c1 | 122 nM | 1.1 nM | 0.5 nM | 18 nM | 2.5 nM | 260 nM
COc1ccc2nc(O[C@@H]3C[C@H]4C(=O)N[C@]5(C(=O)NS(=O)(=O)C6(C)CC6)C[C@H]5/C=C/CCCCC[C@H](NC(=O)OC5(C)CCCC5)C(=O)N4C3)c(C(F)(F)F)nc2c1 | 161 nM | 0.9 nM | 5.8 nM | 70 nM | 16 nM | –
COc1ccc2nc(O[C@@H]3C[C@H]4C(=O)N[C@]5(C(=O)NS(=O)(=O)C6(C)CC6)C[C@H]5/C=C/CCCCC[C@H](NC(=O)OC(C)(C)C)C(=O)N4C3)c(C(F)(F)F)nc2c1 | 230 nM | 5.8 nM | 0.9 nM | 12 nM | 4.7 nM | –
